Reference: ChEMBL document CHEMBL1240369, “Antiviral efficacy of the novel compound BIT225 against HIV-1 release from human macrophages” (Antimicrob Agents Chemother, 2010)
Active and inactive are the calls of the source. The calls are words filed in the database; no cut-off is given here.

Experiments:
[1] = Cytotoxicity against human MDM cells assessed as cell viability at 0 to 10 uM by MTT assay; type: cell-based; conditions: read-out: Activity
In short: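 Infected day 14 MDM were exposed to compound, up to 10 μM in parallel antiviral assays or extended to 1,000 μM for TC50. On day 7, half the medium was removed and 100 μg MTT added per well for 5 h at 37°C. Formazan was dissolved in acidified isopropanol with 10% Triton X-100 and A560 read. Viability was expressed vs DMSO controls; TC50 by nonlinear regression (n = 3).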

[2] = Inhibition of Vpu ion channel in HIV1 MDR3761 in human MDM assessed as inhibition of vrius release; parameters: species or system Human immunodeficiency virus 1
[3] = Selectivity index, ratio of TC50 for human MDM cells to EC50 for HIV1 92UG029 infected in human MDM cells; type: toxicity, cell-based; conditions: read-out: Selectivity Index
[4] = test system: MDM; assay: Inhibition of Vpu ion channel in 0.05 MOI HIV1 Ba-L infected in 14 days differentiated human MDM cells assessed as number of gag copy; type: cell-based; conditions: Human immunodeficiency virus 1
In short: (§1)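 MDM differentiated for 7, 10 or 14 days were infected with HIV-1 Ba-L across a range of MOIs, washed three times with PBS and cultured 7 days with 10 μM compound or equal-volume DMSO. On day 7 postinfection, supernatant RT activity was measured (and infectivity on TZM-bl cells). Cell lysates went to real-time PCR for LTR-gag DNA, normalised to albumin copies.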

[5] = test system: MDM; assay: Inhibition of Vpu ion channel in 0.001 to 3 MOI HIV1 Ba-L infected in 7-14 days differentiated human MDM cells assessed as virus inhibition rate measured after 7 days; type: cell-based; conditions: Human immunodeficiency virus 1; in short: as §1
[6] = test system: MDM; assay: Inhibition of Vpu ion channel in 0.001 MOI HIV1 Ba-L infected in 14 days differentiated human MDM cells assessed as viral inhibition by RT assay; type: cell-based; parameters: scale not given: the % may be the effect or the level left; conditions: Human immunodeficiency virus 1; in short: as §1
[7] = test system: MDM; assay: Inhibition of Vpu ion channel in 0.05 MOI HIV1 Ba-L acutely infected in 14 days differentiated human MDM cells assessed as viral release after 7 days relative to control; type: cell-based; conditions: Human immunodeficiency virus 1
In short: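 Day 14 MDM were acutely infected with HIV-1 Ba-L at MOI 0.05 for 3 h, washed three times with PBS, then cultured a further 7 days in DMEM10+ with 10 μM compound or equal DMSO. Virus release was measured as supernatant RT activity on day 21 of culture, relative to DMSO controls.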

[8] = test system: Human immunodeficiency virus 2; assay: Antiviral activity against 0.05 MOI HIV2 cytopathic strain chronically infected in 7-14 days differentiated human MDM cells assessed as viral inhibition measured after 7 days; type: functional
In short: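 Day 14 MDM from three seronegative donors were infected at MOI 0.05 for 7 days, then washed free of extracellular virus. Cultures then ran a further 7 days with or without 10 μM BIT225, from day 21. Day 28 supernatants were assayed by RT activity ELISA. Percent inhibition was taken versus untreated controls, as mean of three donors.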

[9] = test system: Human immunodeficiency virus 1; assay: Antiviral activity against HIV1 Ba-L in human MDM assessed as inhibition integration of virus to host cell genome at 100 nM; type: functional, organism-based
[10] = target: Protease (Human immunodeficiency virus 1) (UniProt Q9YQ12); assay: Inhibition of HIV1 protease assessed as substrate cleavage by cell free assay
In short: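 Cell-free fluorometric protease assay: compound (1–100 μM) was premixed with 2 μM quenched HIV-1 protease substrate 1. Background fluorescence (ex 340/em 490 nm) was read every 5 s for 5 min. HIV-1 protease was then added at 1.5% and cleavage followed for a further 5 min. LPV and EFV served as controls.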

Chain of Protease (Human immunodeficiency virus 1) (Q9YQ12 as listed by the source): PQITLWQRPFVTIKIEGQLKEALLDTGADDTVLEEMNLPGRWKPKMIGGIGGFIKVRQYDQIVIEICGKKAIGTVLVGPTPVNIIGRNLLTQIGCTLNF

**Q.** What does the source list for `Cn1cc(-c2cccc3cc(C(=O)NC(=N)N)ccc23)cn1`?
**A.** viability at up to 10 µM [1]: > 96%; EC50 [2]: 5.1 µM; selectivity ratio [3]: 14; Activity [4]: Active; Activity [5]: Active; Activity [6]: 77%; inhibition [7]: 38%; inhibition (INH) [8]: 6.1%; Activity [9]: Active; Activity [10]: inactive
